Results as given in ChEMBL document CHEMBL1141433, “Tauramamide, a lipopeptide antibiotic produced in culture by Brevibacillus laterosporus isolated from a marine habitat: structure elucidation and synthesis” (2007).
Converted amounts (≈) assume the structure as drawn. The source made the active and inactive calls. The calls are words filed in the database; no cut-off is given here.

Key:
Type in all cases: functional
Staphylococcus aureus [1] = assay: Antimicrobial activity against methicillin-resistant Staphylococcus aureus by agar extract inclusion assay
Outline: (§1)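 Compound dissolved in DMSO or EtOH and mixed into Mueller Hinton agar cooled to 50 °C. Agar serially diluted 1:2 with more cooled agar. Pathogens spotted on the surface at about 2.5 × 10⁵ cells/mL inoculum. Plates incubated overnight at 37 °C and scored for growth inhibition to give the MIC.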

Candida albicans [2] = assay: Antimicrobial activity against Candida albicans by Alamar blue assay
Outline: (§2)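 1:2 serial dilution in liquid culture; compound dissolved in DMSO or EtOH. Bacteria grown in TSB+ (5 g/L NaCl); C. albicans in Sabouraud or TSB+. Alamar Blue redox indicator read by colour: blue/purple means growth inhibited, bright pink means growth.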

Candida albicans [3] = assay: Antimicrobial activity against Candida albicans by agar extract inclusion assay; outline: as §1
Enterococcus sp. = assay: Antimicrobial activity against Enterococcus sp. by Alamar blue assay; outline: as §2
Staphylococcus aureus [4] = assay: Antimicrobial activity against methicillin-resistant Staphylococcus aureus by Alamar blue assay; outline: as §2

Structure (SMILES)	MIC (Staphylococcus aureus [1])	MIC (Candida albicans [2])	MIC (Candida albicans [3])	MIC (Enterococcus sp.)	MIC (Staphylococcus aureus [4])	Activity (Candida albicans [2])	Activity (Staphylococcus aureus [4])
CCOC(=O)[C@H](CCCNC(=N)N)NC(=O)[C@H](Cc1c[nH]c2ccccc12)NC(=O)[C@@H](CC(C)C)NC(=O)[C@H](CO)NC(=O)[C@@H](Cc1ccc(O)cc1)NC(=O)CCCCCC(C)C [TAURAMAMIDE ETHYL ESTER]	9.4 µg/mL (≈ 10.5 µM)	200 µg/mL (≈ 224 µM)	75 µg/mL (≈ 84.1 µM)	0.1 µg/mL (≈ 0.112 µM)	25 µg/mL (≈ 28 µM)		
CC(C)CCCCCC(=O)N[C@H](Cc1ccc(O)cc1)C(=O)N[C@@H](CO)C(=O)N[C@H](CC(C)C)C(=O)N[C@@H](Cc1c[nH]c2ccccc12)C(=O)N[C@@H](CCCNC(=N)N)C(=O)O [TAURAMAMIDE]	200 µg/mL (≈ 231 µM)		50 µg/mL (≈ 57.9 µM)	0.1 µg/mL (≈ 0.116 µM)		inactive	inactive
